# Compound activity from PubChem BioAssay.
# Only a selection was taken, and hits are over-represented in it overall.
# TLR4 MyD88 comp – blocks binding of human TLR4 to MyD88; O00206+Q99836; HeLa CL3-4 TLR4/MyD88 BLA complementation, FRET ratio; inhibition, % at 8.4 µM; 200,000 compounds, 0.18% hits; in the data active = inhibition above about 25%;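 also: 0% = vehicle and 100% = reference inhibitor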
# Target sequence (O00206 whole entry, looked up): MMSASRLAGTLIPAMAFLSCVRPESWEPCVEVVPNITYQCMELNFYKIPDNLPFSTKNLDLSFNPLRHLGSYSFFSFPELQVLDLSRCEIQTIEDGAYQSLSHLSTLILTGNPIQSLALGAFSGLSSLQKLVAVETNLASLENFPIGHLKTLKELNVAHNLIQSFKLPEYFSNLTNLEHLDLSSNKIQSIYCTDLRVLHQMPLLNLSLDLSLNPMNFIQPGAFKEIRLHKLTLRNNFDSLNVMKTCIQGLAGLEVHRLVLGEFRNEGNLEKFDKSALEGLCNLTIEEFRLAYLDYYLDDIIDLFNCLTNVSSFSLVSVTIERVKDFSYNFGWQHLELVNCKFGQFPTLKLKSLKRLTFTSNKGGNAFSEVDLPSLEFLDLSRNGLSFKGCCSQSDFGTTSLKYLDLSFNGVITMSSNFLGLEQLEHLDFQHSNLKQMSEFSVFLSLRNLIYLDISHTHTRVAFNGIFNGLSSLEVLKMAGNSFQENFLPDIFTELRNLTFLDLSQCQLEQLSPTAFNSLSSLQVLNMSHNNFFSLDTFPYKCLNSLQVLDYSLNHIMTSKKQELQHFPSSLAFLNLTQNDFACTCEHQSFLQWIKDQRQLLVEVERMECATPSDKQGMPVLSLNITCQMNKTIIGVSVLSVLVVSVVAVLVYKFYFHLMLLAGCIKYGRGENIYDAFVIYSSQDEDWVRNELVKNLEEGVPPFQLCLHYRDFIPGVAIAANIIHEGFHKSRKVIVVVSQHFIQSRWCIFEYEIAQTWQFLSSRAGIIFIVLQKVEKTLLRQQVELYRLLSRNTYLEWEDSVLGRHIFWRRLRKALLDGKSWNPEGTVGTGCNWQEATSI
# Target sequence (Q99836 whole entry, looked up): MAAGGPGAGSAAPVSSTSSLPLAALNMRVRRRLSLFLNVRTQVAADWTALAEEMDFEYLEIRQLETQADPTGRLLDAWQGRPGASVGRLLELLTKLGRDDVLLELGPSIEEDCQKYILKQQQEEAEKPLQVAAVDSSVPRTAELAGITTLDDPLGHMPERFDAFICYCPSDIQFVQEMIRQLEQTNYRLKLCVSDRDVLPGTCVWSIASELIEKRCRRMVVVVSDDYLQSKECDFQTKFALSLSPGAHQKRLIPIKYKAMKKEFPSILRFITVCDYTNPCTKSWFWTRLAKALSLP
# NOD2-RIPK2 inh – blocks binding of human NOD2 to RIPK2 | O43353 | CHO BLA complementation NOD2-RIPK2, CCF4 ratio | inhibition, % at 4.98 µM | 360,000 compounds, 0.38% hits | AID 624267; in the data active = inhibition above about 21%;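 also: 0% = vehicle only and 100% = reference blocker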
# XBP1 UPR activ – adaptive UPR (XBP1) activation; activation, % at 20 µM; 330,000 compounds, 0.33% hits; CHO-XBP1 luciferase reporter, IRE1-XBP1 UPR activation, luminescence; percent of tunicamycin response, DMSO as zero; AID 463104;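 active = versus positive control, 20 µM dose yields 30% or more activation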;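 also: 100% = tunicamycin at 10 µg/mL and 0% = DMSO only wells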
#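 Material: IRE1-XBP1 luciferase reporter CHO line / Quantity: one thousand reporter cells per well / Buffer or medium: F12 with 10% serum / Compound: 20 µM single concentration, DMSO 1% / Times: 6 h treatment, 37 °C / Detection: Steady-Glo luciferase glow luminescence, 10 min after reagent addition / Benchmarks: tunicamycin high, DMSO low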
# TLR9-MyD88 inh – inhibitors of human TLR9-MyD88 binding; CHO BLA complementation TLR9-MyD88, CCF4 FRET ratio; inhibition, % at 4.98 µM; 340,000 compounds, 0.21% hits; AID 504734;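 active = inhibition above the mean over all tested compounds plus 3 SD, cut at about 21% in these data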;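 also: 0% = DMSO only wells and 100% = clavulanate BLA inhibitor control wells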
# UPR CHOP act – apoptotic UPR (CHOP) activation; CHO-CHOP luciferase reporter, luminescence; percent of tunicamycin response over DMSO baseline; activation, % at 10 µM; 330,000 compounds, 0.34% hits;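 active = at 10 µM dose, activation of 40% or more, normalized to positive control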;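 also: 100% = tunicamycin at 10 µg/mL and 0% = DMSO alone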
#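 Evaluation: % reporter activation, DMSO baseline versus tunicamycin full activation; System: CHO-CHOP luciferase reporter cell line; Input: 500 cells/well; Incubation: 6 h compound treatment, 37 °C; Measured by: Steady-Glo luciferase luminescence; Dosing: one dose, 10 µM in 0.5% DMSO; Buffer or medium: F12 medium, 10% FBS; Benchmarks: positive tunicamycin 10 µg/mL, negative DMSO alone.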
# CHOP inhibitor – inhibitors of CHOP induction in ER stress response | 220,000 compounds, 3.8% hits | CHO-K1 CHOP-promoter luciferase, tunicamycin-induced, 15-18 h | inhibition, % at 10 µM;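 active = compounds that reduced the stress-induced luciferase reporter signal by more than about 70% of percent inhibition, limit read from the data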;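 also: 0% = tunicamycin plus vehicle and 100% = wells without tunicamycin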
# TLR4 MyD88 cnf – confirmation of human TLR4-MyD88 binding inhibitors | shares compounds with TLR4 MyD88 comp | HeLa CL3-4 BLA complementation, CCF4 FRET ratio | inhibition, % at 8.4 µM | 350 compounds, 50% hits | AID 941;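 active = mean inhibition across three repeat runs above about 25% carried over from the earlier screen, limit read from the data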;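 also: plate controls were DMSO only for no effect and clavulanic acid blocking BLA at full dose for full effect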
# BLA inh HeLa – inhibits beta-lactamase activity, counter-screen to TLR4-MyD88 binding inhibitors | 350 compounds, 63% hits | HeLa BLA reporter, CCF4 FRET ratio | shares compounds with TLR4 MyD88 comp | inhibition, % at 8.4 µM;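 active = mean inhibition over three repeats above about 26% taken from the earlier screen, limit read from the data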;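 also: HeLa cells stably expressing beta-lactamase reporter as counterscreen for TLR4-MyD88 inhibitors; 0% = DMSO and 100% = clavulanic acid full inhibition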
# CHOP confirm – confirmation of CHOP induction inhibitors; 2,100 compounds, 45% hits; shares compounds with CHOP inhibitor; AID 504437; inhibition, % at 10 µM; CHO-CHOP promoter luciferase reporter, tunicamycin-induced, luminescence;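 active = mean of three repeat readings of reporter signal inhibition above a set limit, cut at about 70% in these data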;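 also: 0% = tunicamycin plus vehicle and 100% = wells lacking tunicamycin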
# UPR CHOP confirm – confirmation of apoptotic unfolded protein response (CHOP) activators | shares compounds with UPR CHOP act | CHO-CHOP cells, CHOP-luciferase reporter luminescence; percent of tunicamycin response, DMSO as zero | activation, % at 10 µM | 1,000 compounds, 64% hits; in the data active = activation above about 33%;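 also: 0% = DMSO wells and 100% = tunicamycin 10 µg/mL wells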
# TLR9-MyD88 conf – confirmation of human TLR9-MyD88 binding inhibitors; CHO TLR9/MyD88 BLA complementation, CCF4 FRET ratio; shares compounds with TLR9-MyD88 inh; inhibition, % at 4.98 µM; 680 compounds, 51% hits; AID 540250;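 active = mean inhibition across three repeats above about 21% taken from the earlier screen, limit read from the data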;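 also: blue over green emission ratio reports constitutive TLR9 MyD88 association via BLA complementation; 0% = DMSO vehicle wells and 100% = clavulanate BLA inhibitor wells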
# BLA nonselective – beta-lactamase reporter inhibition, counter-screen artifact | shares compounds with TLR9-MyD88 inh | CHO-BLA cells, CCF4 FRET ratio, BLA reporter | inhibition, % at 4.98 µM | 680 compounds, 7% hits;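 active = mean inhibition above a 50% cutoff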;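 also: counterscreen of TLR9-MyD88 hits on CMV-driven BLA in CHO-K1 cells; 0% = DMSO alone and 100% = clavulanate blocking BLA; higher means less blue over green ratio so more BLA blockade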
# TLR9 CHO cytotox – CHO cell toxicity counter-screen for TLR9-MyD88 inhibitors; TLR9-MyD88 CHO cells cytotoxicity, luminescence; 680 compounds, 39% hits; shares compounds with TLR9-MyD88 inh; inhibition, % at 4.98 µM; AID 588336; in the data active = inhibition above about 11%
# An asterisk follows results filed as active; · = no result shown.
SMILES,TLR4 MyD88 comp,NOD2-RIPK2 inh,XBP1 UPR activ,TLR9-MyD88 inh,UPR CHOP act,CHOP inhibitor,TLR4 MyD88 cnf,BLA inh HeLa,CHOP confirm,TLR9-MyD88 conf,BLA nonselective,TLR9 CHO cytotox,others
CCc1nnc(NC(=O)c2nc(Cl)ccc2Cl)s1,·,-11,-3,-3,-2,·,·,·,·,·,·,·,
COc1ccc(S(=O)(=O)Nc2ccccn2)cc1C(=O)Nc1ccccc1,·,0,-2,-2,0,·,·,·,·,·,·,·,
Cc1ccccc1-c1nc(S(=O)(=O)c2ccccc2)c(NCCCN2CCOCC2)o1,·,-15,0,-8,0,·,·,·,·,·,·,·,
CCOC(=O)c1c2ccc(OCC(=O)N/N=C/c3ccc(Cl)cc3)cc2n2ccccc12,52*,·,·,·,·,104*,54*,34*,0,·,·,·,
Cc1sc2ncnc(N/N=C/c3cccc(O)c3)c2c1C,-7,-7,1,-14,7,31,·,·,·,·,·,·,
Cc1ccc2[nH]c(=O)c(C(c3nnnn3CCc3ccccc3)N3CCOCC3)cc2c1 (centres undefined),-2,-3,0,2,0,33,·,·,·,·,·,·,
CCCSc1nnc(NC(=O)c2sc3nc(-c4cccs4)ccc3c2N)s1,30*,-3,0,21*,4,17,7,31*,·,23*,22,0,
O=C(C1=NN(c2ccccc2)C2C(=O)N(c3cccc(Cl)c3)C(=O)C12)c1ccccc1 (centres undefined),46*,35*,·,28*,·,40,27*,45*,·,25*,28,3,
CCOc1ccc(NC(=O)/C(C#N)=C/c2ccc(N3CCCC3)c(C)c2)cc1,27*,1,·,11,·,101*,28*,65*,·,·,·,·,
CCCN(Cc1nnc(-c2ccccc2Cl)o1)C(=O)c1oc2ccccc2c1C,·,-10,-3,0,-1,·,·,·,·,·,·,·,
Cn1cccc1/C=C1\CCC/C(=C\c2cccn2C)C1=O,35*,-5,7,23*,8,-46,20,45*,·,26*,23,-3,
CS(=O)(=O)c1nc(-c2ccccc2)cc(C(F)(F)F)n1,31*,60*,-1,36*,-1,·,20,-17,117*,35*,16,96*,
Cc1ccc(-n2c(Cl)c(Cl)nc(Cl)c2=O)cc1,27*,84*,·,48*,·,110*,19,22,114*,49*,40,99*,
O=c1[nH]c(SCc2cccc(Cl)c2)nc2ccccc12,-1,-2,-6,-16,-1,38,·,·,·,·,·,·,
COc1ccc(N(CC(=O)N/N=C/c2ccc(-c3ccc([N+](=O)[O-])cc3)o2)S(=O)(=O)c2ccc(C)cc2)cc1Cl,71*,17,-2,64*,-8,24,65*,95*,·,59*,61*,5,
Cc1c(NC(=O)CSc2nnc(-c3cccc(Cl)c3)o2)c(=O)n(-c2ccccc2)n1C,29*,-3,2,-2,-6,14,1,4,·,·,·,·,
CCCCC(CC)Cn1c2nc3ccccc3nc2c2c(=N)oc(C)nc21 (centres undefined),48*,·,·,·,·,106*,-6,-6,104*,·,·,·,
CC(=O)c1sc(NC(=O)C2(F)C(F)(F)C(F)(F)C(F)(F)C(F)(F)C2(F)F)nc1C,5,1,8,-6,7,·,·,·,·,·,·,·,
CCc1cc2c(=O)c(-c3nc4ccccc4n3C)c(COCC(=O)O)oc2cc1OC(=O)C(C)(C)C,43*,1,0,49*,-3,-6,-6,13,·,2,0,3,
CCC(C)Sc1nc2c(cnn2-c2ccc(C)c(C)c2)c(=O)[nH]1 (centres undefined),0,4,7,11,1,12,·,·,·,·,·,·,
COc1ccc(/C(=C/c2ccc(OC(F)F)c(OC)c2)C(=O)O)cc1OC,-7,-9,-1,-2,-2,2,·,·,·,·,·,·,
COc1ccccc1NS(=O)(=O)c1cc([N+](=O)[O-])ccc1N/N=C/c1c[nH]c2ccccc12,39*,4,7,49*,-1,98*,27*,56*,52,45*,44,3,
Cn1c(=O)c([N+](=O)[O-])c(-n2ccnc2)c2ccccc21,25*,5,-2,4,15,103*,-5,-13,-90,·,·,·,
CNc1cc(-c2cccc(C(=O)N3CCOCC3)c2)ncn1,·,-15,·,·,·,·,·,·,·,·,·,·,
NC1=NC(=O)/C(=C/c2ccccc2OS(=O)(=O)c2ccccc2)S1,1,-7,0,-3,2,41,·,·,·,·,·,·,
O=C1c2cccc3c([N+](=O)[O-])ccc(c23)C(=O)N1c1nccs1,93*,89*,-6,79*,-9,110*,92*,114*,38,·,·,·,
CC(=O)SC1CC2=CC(=O)CC[C@]2(C)C2CC[C@@]3(C)C(CC[C@@]34CCC(=O)O4)C12 (some centres undefined),·,·,·,·,·,3,·,·,·,·,·,·,
Cc1cc(-c2csc(NCc3ccccc3)n2)c(C)n1C,-3,-9,·,-5,·,20,·,·,·,·,·,·,
CC1(C(=O)O)CCCN1C(=O)c1cccc(C(F)(F)F)c1 (centres undefined),·,-20,·,·,·,·,·,·,·,·,·,·,
Cc1ccc(/C=C2\CCC3=C2OC(N)=C(C#N)C3c2ccc(C)cc2)cc1 (centres undefined),34*,11,13,11,92*,98*,29*,66*,-75,·,·,·,UPR CHOP confirm=81*
